The values that follow come from ChEMBL document CHEMBL2062463 (Bioorg Med Chem Lett, 2012).

A short description of series [1]: Antiproliferative activity against human HAEC cells expressing VEGFR after 72 hrs by MTT assay. The class given is functional, cell-based. The essentials:
(§1)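 MTT reduction by mitochondrial enzyme as viability read-out in primary endothelial HAEC and cancer HT29 cells. IC50 is the concentration giving 50% inhibition of proliferation, taken from dose-response curves of percent proliferation plotted against compound concentration.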
(Tetrazolium assays rely on reduction of a dye to a coloured formazan, in cell work by metabolically active cells.)

The subject of series [2] is HT-29. The experiment in a line: Antiproliferative activity against human HT-29 cells expressing VEGFR after 72 hrs by MTT assay. The settings on record: HT-29, 72 h. Format: functional, cell-based. The essentials: as §1
Series [3] deals with Vascular endothelial growth factor receptor 2 (Homo sapiens, UniProt P35968). The series can be described thus: Competitive inhibition of VEGFR2 by qPCR method. (In general: Quantitative PCR measures a nucleic acid by following its amplification.)
A short description of series [4]: Lipophilicity, log D of the compound in octanol and water at pH 7.4 by shake flask method. Format: physicochemical.
The nature of series [5]: Protein binding in human serum by HPLC analysis. Format: ADME, cell-free. The conditions noted are these: read-out: PB (converted). The essentials: (§2)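 [125I]-labelled compound incubated in fresh human serum at 4 °C and 37 °C at several time intervals. Bound fraction estimated after ethanol precipitation-extraction of proteins. Supernatant analysed by HPLC for intact radiolabelled compound.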

The nature of series [6]: Chemical stability of the compound in 1% tween-20 up to 24 hrs in dark. Format: physicochemical. The essentials: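 Radiolabelled [125I] compound held in saline containing 1% Tween-20 at 37 °C in the dark for up to 24 h. Radiochemical stability checked over that period.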
The subject of series [7] is Serum. The experiment in a line: Stability in human serum by HPLC analysis. Format: ADME, cell-free. The method, boiled down: as §2

Chain of Vascular endothelial growth factor receptor 2 (P35968 whole entry): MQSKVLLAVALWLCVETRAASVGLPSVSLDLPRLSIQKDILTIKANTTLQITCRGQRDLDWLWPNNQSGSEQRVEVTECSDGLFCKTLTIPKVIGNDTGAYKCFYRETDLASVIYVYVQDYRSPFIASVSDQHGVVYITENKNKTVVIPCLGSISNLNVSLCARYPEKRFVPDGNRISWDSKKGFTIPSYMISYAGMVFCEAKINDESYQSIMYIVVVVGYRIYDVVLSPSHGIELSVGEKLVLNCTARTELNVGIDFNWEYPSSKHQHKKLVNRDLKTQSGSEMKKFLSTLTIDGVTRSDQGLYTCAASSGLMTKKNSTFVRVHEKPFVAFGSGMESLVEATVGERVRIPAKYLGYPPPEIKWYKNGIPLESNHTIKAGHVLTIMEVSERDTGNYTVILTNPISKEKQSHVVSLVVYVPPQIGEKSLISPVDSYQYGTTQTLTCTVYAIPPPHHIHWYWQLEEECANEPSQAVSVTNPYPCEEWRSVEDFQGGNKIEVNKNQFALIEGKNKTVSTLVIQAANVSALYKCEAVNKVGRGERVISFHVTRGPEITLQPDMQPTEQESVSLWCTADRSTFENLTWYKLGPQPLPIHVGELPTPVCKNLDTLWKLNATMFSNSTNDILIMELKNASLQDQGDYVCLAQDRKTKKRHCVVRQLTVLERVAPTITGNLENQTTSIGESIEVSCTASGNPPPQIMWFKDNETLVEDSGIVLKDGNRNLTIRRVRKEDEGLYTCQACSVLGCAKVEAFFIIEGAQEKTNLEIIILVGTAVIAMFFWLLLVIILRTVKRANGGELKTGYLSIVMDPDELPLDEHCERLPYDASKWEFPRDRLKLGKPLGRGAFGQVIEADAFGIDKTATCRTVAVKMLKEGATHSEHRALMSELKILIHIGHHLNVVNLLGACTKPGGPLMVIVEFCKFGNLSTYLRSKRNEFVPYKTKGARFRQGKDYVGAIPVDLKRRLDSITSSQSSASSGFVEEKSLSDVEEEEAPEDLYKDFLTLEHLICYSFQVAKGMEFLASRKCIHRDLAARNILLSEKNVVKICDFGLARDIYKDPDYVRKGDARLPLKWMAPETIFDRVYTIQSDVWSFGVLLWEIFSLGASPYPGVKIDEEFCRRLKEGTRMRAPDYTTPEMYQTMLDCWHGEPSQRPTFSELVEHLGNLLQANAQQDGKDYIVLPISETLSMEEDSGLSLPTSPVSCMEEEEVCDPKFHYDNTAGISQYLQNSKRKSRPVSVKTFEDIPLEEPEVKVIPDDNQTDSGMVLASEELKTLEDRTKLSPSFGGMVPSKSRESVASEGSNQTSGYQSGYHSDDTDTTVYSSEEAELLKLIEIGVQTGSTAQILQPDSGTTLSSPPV

Usually IC50 stands for the point on the concentration scale where inhibition reaches its midpoint. Lower therefore signals greater potency in that assay. As usually defined, the Kd is the free concentration of one partner at which half of the binding sites on the other are occupied at equilibrium, for simple one-to-one binding. A high value points to lower affinity. Regarding `CCN(CC)CCNC(=O)c1c(C)[nH]c(/C=C2\C(=O)Nc3ccc(I)cc32)c1C`, the IC50 in series [1] was 1120 nM; in series [2] it was 1810 nM. Besides, the affinity in series [3], expressed as Kd, was 16 nM.
As usually defined, the logD is lipophilicity at a set pH, counting ionised and neutral species. Compound `CCN(CC)CCNC(=O)c1c(C)[nH]c(/C=C2\C(=O)Nc3ccc([125I])cc32)c1C` came in with a logD in series [4] of 2.25. In addition, the fraction unbound in series [5] was 0.95. Besides, the Stability result in series [6] and in series [7] was “Stable” in each case.
In the case of `CCN(CC)CCNC(=O)c1c(C)[nH]c(/C=C2\C(=O)Nc3ccc(F)cc32)c1C` [SUNITINIB], the IC50 in series [1] came out at 100 nM; in series [2] it was 330 nM.
